According to ChEMBL document CHEMBL1123178, “Preparation and evaluation of radioiodinated (iodophenyl)cholines and their morpholinium and piperidinium analogues as myocardial perfusion imaging agents” (J Med Chem, 1986):

Legend:
[1] = Distribution in the heart after 15 min of intravenous administration; format: ADME, tissue-based; details: 0.25 h
In short: (§1)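 Swiss white mice (20-25 g) anesthetized with sodium pentobarbital (80 mg/kg ip), then given 0.1-0.2 mL (74 kBq) of radioiodinated compound or 201Tl+ by tail-vein injection. Four mice per time point were killed by cardiac puncture/exsanguination at 5, 15, 30 and 60 min (some also at 90 and 120 min). Organs were excised, washed, blotted and weighed, blood was sampled, and radioactivity was counted against injection standards. Values are percent injected dose/g.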

[2] = Distribution in the lung after 15 min of intravenous administration; format: ADME, tissue-based; details: 0.25 h; in short: as §1
[3] = Distribution in the heart after 120 min of intravenous administration; format: ADME, tissue-based; details: 2 h; in short: as §1
[4] = Distribution in the spleen after 5 min of intravenous administration; format: ADME, tissue-based; in short: as §1
[5] = Distribution in the lung after 60 min of intravenous administration; format: ADME, tissue-based; details: 1 h; in short: as §1
[6] = Distribution in the blood after 30 min of intravenous administration; format: ADME, tissue-based; details: 0.5 h; in short: as §1
[7] = Distribution in the lung after 5 min of intravenous administration; format: ADME, tissue-based; in short: as §1
[8] = test system: Mus musculus; assay: Distribution in the muscle after 30 min of intravenous administration; format: ADME, organism-based, Muscle tissue; details: in vivo, 0.5 h; in short: as §1
[9] = Distribution in the lung after 90 min of intravenous administration; format: ADME, tissue-based; details: 1.5 h; in short: as §1
[10] = Distribution in the bone after 15 min of intravenous administration; format: ADME, tissue-based, Bone element; details: 0.25 h; in short: as §1
[11] = Distribution in the spleen after 90 min of intravenous administration; format: ADME, tissue-based; details: 1.5 h; in short: as §1
[12] = Distribution in the spleen after 60 min of intravenous administration; format: ADME, tissue-based; details: 1 h; in short: as §1
[13] = Distribution in the liver after 5 min of intravenous administration; format: ADME, tissue-based; in short: as §1
[14] = Distribution in the bone after 120 min of intravenous administration; format: ADME, tissue-based, Bone element; details: 2 h; in short: as §1
[15] = Distribution in the lung after 120 min of intravenous administration; format: ADME, tissue-based; details: 2 h; in short: as §1
[16] = Distribution in the liver after 60 min of intravenous administration; format: ADME, tissue-based; details: 1 h; in short: as §1
[17] = Distribution in the liver after 90 min of intravenous administration; format: ADME, tissue-based; details: 1.5 h; in short: as §1
[18] = Distribution in the kidneys after 5 min of intravenous administration; format: ADME, tissue-based, Kidney; in short: as §1
[19] = Distribution in the spleen after 15 min of intravenous administration; format: ADME, tissue-based; details: 0.25 h; in short: as §1
[20] = Distribution in the bone after 5 min of intravenous administration; format: ADME, tissue-based, Bone element; in short: as §1
[21] = Distribution in the lung after 30 min of intravenous administration; format: ADME, tissue-based; details: 0.5 h; in short: as §1
[22] = Distribution in the blood after 60 min of intravenous administration; format: ADME, tissue-based; details: 1 h; in short: as §1
[23] = Distribution in the heart after 30 min of intravenous administration; format: ADME, tissue-based; details: 0.5 h; in short: as §1
[24] = Distribution in the muscle after 15 min of intravenous administration; format: ADME, tissue-based, Muscle tissue; details: 0.25 h; in short: as §1
[25] = Distribution in the spleen after 120 min of intravenous administration; format: ADME, tissue-based; details: 2 h; in short: as §1
[26] = Distribution in the muscle after 5 min of intravenous administration; format: ADME, tissue-based, Muscle tissue; in short: as §1
[27] = Distribution in the muscle after 90 min of intravenous administration; format: ADME, tissue-based, Muscle tissue; details: 1.5 h; in short: as §1
[28] = Distribution in the blood after 120 min of intravenous administration; format: ADME, tissue-based; details: 2 h; in short: as §1
[29] = Distribution in the blood after 5 min of intravenous administration; format: ADME, tissue-based; in short: as §1
[30] = Distribution in the blood after 15 min of intravenous administration; format: ADME, tissue-based; details: 0.25 h; in short: as §1
[31] = Distribution in the heart after 5 min of intravenous administration; format: ADME, tissue-based; in short: as §1
[32] = Distribution in the kidneys after 30 min of intravenous administration; format: ADME, tissue-based, Kidney; details: 0.5 h; in short: as §1
[33] = Distribution in the bone after 60 min of intravenous administration; format: ADME, tissue-based, Bone element; details: 1 h; in short: as §1
[34] = Distribution in the kidneys after 60 min of intravenous administration; format: ADME, tissue-based, Kidney; details: 1 h; in short: as §1
[35] = Distribution in the bone after 30 min of intravenous administration; format: ADME, tissue-based, Bone element; details: 0.5 h; in short: as §1
[36] = Distribution in the kidneys after 120 min of intravenous administration; format: ADME, tissue-based, Kidney; details: 2 h; in short: as §1
[37] = Distribution in the heart after 60 min of intravenous administration; format: ADME, tissue-based; details: 1 h; in short: as §1
[38] = Distribution in the kidneys after 15 min of intravenous administration; format: ADME, tissue-based, Kidney; details: 0.25 h; in short: as §1
[39] = Distribution in the bone after 90 min of intravenous administration; format: ADME, tissue-based, Bone element; details: 1.5 h; in short: as §1
[40] = Distribution in the liver after 120 min of intravenous administration; format: ADME, tissue-based; details: 2 h; in short: as §1
[41] = Distribution in the muscle after 120 min of intravenous administration; format: ADME, tissue-based, Muscle tissue; details: 2 h; in short: as §1
[42] = Distribution in the liver after 15 min of intravenous administration; format: ADME, tissue-based; details: 0.25 h; in short: as §1
[43] = Distribution in the muscle after 60 min of intravenous administration; format: ADME, tissue-based, Muscle tissue; details: 1 h; in short: as §1
[44] = Distribution in the spleen after 30 min of intravenous administration; format: ADME, tissue-based; details: 0.5 h; in short: as §1
[45] = Distribution in the blood after 90 min of intravenous administration; format: ADME, tissue-based; details: 1.5 h; in short: as §1
[46] = Distribution in the kidneys after 90 min of intravenous administration; format: ADME, tissue-based, Kidney; details: 1.5 h; in short: as §1
[47] = Distribution in the liver after 30 min of intravenous administration; format: ADME, tissue-based; details: 0.5 h; in short: as §1
[48] = Distribution in the heart after 90 min of intravenous administration; format: ADME, tissue-based; details: 1.5 h; in short: as §1

Distribution [1]: 21.6%
Distribution [2]: 5.5%
Distribution [3]: 17.7%
Distribution [4]: 5%
Distribution [5]: 3.4%
Distribution [6]: 1.9%
Distribution [7]: 7.3%
Distribution [8]: 1.1%
Distribution [9]: 2.7%
Distribution [10]: 2%
Distribution [11]: 2.1%
Distribution [12]: 2.6%
Distribution [13]: 12.5%
Distribution [14]: 1.3%
Distribution [15]: 2.6%
Distribution [16]: 2.4%
Distribution [17]: 2.3%
Distribution [18]: 40.1%
Distribution [19]: 3.6%
Distribution [20]: 1.6%
Distribution [21]: 4.6%
Distribution [22]: 1.5%
Distribution [23]: 23.1%
Distribution [24]: 1%
Distribution [25]: 2.1%
Distribution [26]: 0.9%
Distribution [27]: 1%
Distribution [28]: 1.4%
Distribution [29]: 1.9%
Distribution [30]: 2.4%
Distribution [31]: 20%
Distribution [32]: 14.1%
Distribution [33]: 1.5%
Distribution [34]: 7.4%
Distribution [35]: 2%
Distribution [36]: 6%
Distribution [37]: 19.5%
Distribution [38]: 24%
Distribution [39]: 1.3%
Distribution [40]: 2%
Distribution [41]: 1.1%
Distribution [42]: 4.9%
Distribution [43]: 1%
Distribution [44]: 3.4%
Distribution [45]: 1.2%
Distribution [46]: 5.3%
Distribution [47]: 4.1%
Distribution [48]: 18.1%
SMILES: C[N+]1(CCOc2cccc(I)c2)CCCCC1
